From PubChem
Rows were chosen to be rich in hits. Some 3.1% of all compounds tested hit in one or more screens of this group.
KCNQ1 pot: potentiators or activators of human KCNQ1 potassium channel; CHO-K1 KCNQ1, thallium flux FluxOR fluorescence; active compounds read high; B-score at 10 µM; 310,000 compounds, 0.35% hits;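 active means fluorescence ratio B-score, a plate-corrected score, at least three library SD, with initial intensity B-score within 5 SD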
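Assay system: CHO-K1 cells stably expressing KCNQ1; Medium: assay buffer with matched DMSO; Also added: K+/Tl+ depolarizing stimulus; Dosing: single dose; Timing: dye 90 min, compound 20 min, room temperature; Measured by: kinetic FluxOR thallium fluorescence, 10-s 1-Hz baseline, 110-s post-stimulus read; Read-out: peak-minus-minimum fluorescence over initial fluorescence, negative-control normalized, B-scored.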
hERG protect: hERG (human) protection from proarrhythmic block; Q12809; CHO-hERG, FluxOR thallium flux, dofetilide IC70 present; activation (rescue from dofetilide block), less the hit threshold, % at 10 µM; 310,000 compounds, 0.51% hits;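 active means activation above the mean of controls blocked by dofetilide plus 5 SD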;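 further: thallium influx through hERG after potassium depolarization seen as dye fluorescence rise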
Target sequence (Q12809 whole entry, looked up): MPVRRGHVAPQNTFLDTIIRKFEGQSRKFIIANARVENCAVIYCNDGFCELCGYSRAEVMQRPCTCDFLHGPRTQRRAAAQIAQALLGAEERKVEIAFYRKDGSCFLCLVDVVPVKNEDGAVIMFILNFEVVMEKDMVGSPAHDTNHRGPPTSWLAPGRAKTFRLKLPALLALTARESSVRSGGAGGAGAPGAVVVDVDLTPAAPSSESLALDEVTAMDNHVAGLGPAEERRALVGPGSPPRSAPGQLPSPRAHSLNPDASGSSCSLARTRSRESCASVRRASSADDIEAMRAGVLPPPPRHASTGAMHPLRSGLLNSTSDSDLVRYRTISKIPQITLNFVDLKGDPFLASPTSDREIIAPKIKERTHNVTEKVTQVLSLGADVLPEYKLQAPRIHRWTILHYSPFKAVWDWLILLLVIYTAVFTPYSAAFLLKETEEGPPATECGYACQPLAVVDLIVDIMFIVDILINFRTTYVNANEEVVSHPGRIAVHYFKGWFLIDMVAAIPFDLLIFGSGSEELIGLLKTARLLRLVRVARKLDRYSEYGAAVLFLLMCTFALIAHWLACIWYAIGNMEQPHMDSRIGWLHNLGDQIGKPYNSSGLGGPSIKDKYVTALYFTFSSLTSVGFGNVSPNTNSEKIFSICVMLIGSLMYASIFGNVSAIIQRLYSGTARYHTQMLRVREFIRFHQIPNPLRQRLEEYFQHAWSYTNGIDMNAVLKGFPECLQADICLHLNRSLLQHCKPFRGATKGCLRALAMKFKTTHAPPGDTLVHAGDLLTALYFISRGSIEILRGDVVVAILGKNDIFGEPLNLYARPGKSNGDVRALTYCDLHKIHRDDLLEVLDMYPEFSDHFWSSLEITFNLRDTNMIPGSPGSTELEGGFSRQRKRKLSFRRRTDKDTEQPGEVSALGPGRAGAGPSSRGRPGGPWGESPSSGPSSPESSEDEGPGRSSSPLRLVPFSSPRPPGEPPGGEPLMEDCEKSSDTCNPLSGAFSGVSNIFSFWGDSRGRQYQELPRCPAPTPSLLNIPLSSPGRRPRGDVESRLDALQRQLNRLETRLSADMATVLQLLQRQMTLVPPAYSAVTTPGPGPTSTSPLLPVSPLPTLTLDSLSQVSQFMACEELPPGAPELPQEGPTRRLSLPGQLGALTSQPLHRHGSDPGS
KCNK3 inh: human KCNK3 channel inhibition, primary screen. O14649. CHO-KCNK3 thallium flux, FluxOR fluorescence; active compounds read low. B-score at 10 µM. 340,000 compounds, 0.84% hits;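 active means B-score under library mean minus 4 SD, starting fluorescence ratio at most library mean plus 5 SD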;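 further: more negative B-score means stronger inhibition of thallium flux through KCNK3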
KCNQ1 block: blocks the human KCNQ1 potassium channel; 310,000 compounds, 1.3% hits; AID 2642; P51787; B-score at 10 µM; CHO-K1 KCNQ1, FluxOR thallium flux fluorescence; active compounds read high;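 active means compounds whose thallium flux B-score, printed positive for inhibition, exceeds three library SD while starting fluorescence stays within three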;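 further: channel opened by potassium depolarization with thallium stimulus after 20 min compound exposure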
KCNK9 block: blocks the human KCNK9 two-pore domain potassium channel; Q9NPC2; HEK293 KCNK9, FluxOR thallium flux fluorescence; active compounds read low; B-score at 10 µM; 310,000 compounds, 1.2% hits; AID 488922;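 active means ratio B-score over 3 SD below the library mean, with starting fluorescence within 5 SD of its mean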;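 further: negative B-score means less thallium flux so channel inhibition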
An asterisk follows results filed as active; i = inactive; . = no result shown.

SMILES	KCNQ1 pot	hERG protect	KCNK3 inh	KCNQ1 block	KCNK9 block
CCOC(=O)CN1C(c2ccccc2O)Nc2ccc(Br)cc2C1c1ccccc1 (stereo not drawn)	i	-6.8	i	i	-7.38*
Cc1onc(-c2ccccc2)c1C(=O)NNC(=S)NC(=O)c1ccc(Cl)cc1Cl	20*	-4.5	i	i	i
CC(C)=CCC/C(C)=C/COc1c2occc2cc2ccc(=O)oc12	.	.	-9.82*	.	.
O=C(O)CCC(=O)c1ccc2c(c1)OCCO2	i	-1.7	i	i	i
COc1cccc(NC(=O)n2ncc3c(C)cccc32)c1	i	-10.8	i	i	i
Oc1c(C(Nc2cccc(C(F)(F)F)c2)c2ccncc2)ccc2cccnc12 (stereo not drawn)	i	-3.6	i	13*	i
COc1ccccc1C(=O)NC(=O)COC(=O)C1CC2CCCC(C1)C2=O (stereo not drawn)	i	-7.9	i	i	i
COc1cc(/C=C/c2noc(-c3ccccc3O)n2)cc(OC)c1OC	i	-0.9	i	i	i
CC(C)(C)C(=O)NC(=S)NNC(=O)c1ccc(-c2ccccc2)cc1	66*	6.3*	i	i	i
O=C(CCSc1nnc(-c2ccco2)o1)N1CCOCC1	i	5.7*	i	i	i
C/C(=N\NC(N)=S)c1cc(-c2ccccc2)c(-c2ccccc2)s1	i	-11.0	i	i	-8.03*
CC(=O)N1N=C(c2cccc([N+](=O)[O-])c2)OC1c1ccc(Br)cc1 (stereo not drawn)	i	-5.2	i	i	-6.97*
COc1ccc(N2CCN(CCC(=O)c3ccc4ccccc4c3)CC2)cc1	i	-8.0	i	i	i
CCc1nc2c(c(=O)c3ccccc3n2C)c(=O)n1CCc1ccc(OC)cc1	i	-15.4	.	7*	-12.3*
O=C(c1ccco1)N1CCN(c2nc(C3CC3)nc3c2nnn3Cc2ccccc2Cl)CC1	i	-11.4	i	6*	i
O=C(CC(c1ccccc1)c1ccccc1O)NCc1ccccc1Cl (stereo not drawn)	i	-9.6	i	i	-7.55*
O=C(COC(=O)C12CC3CC(CC(C3)C1)C2)NCCCc1ccccc1	23*	-5.4	i	i	i
CC(=O)N/C(=C\c1ccccc1)C(=O)OCCCOC(=O)/C(=C/c1ccccc1)NC(C)=O	i	-7.7	i	i	i
CCOCCCNC(=O)c1cn(CC)c2ccc(S(=O)(=O)N(C)C3CCCCC3)cc2c1=O	i	-15.6	i	7*	i
O=C(Nc1cccc(S(=O)(=O)NCc2ccco2)c1)c1cc(-c2ccc(F)cc2)nc2ccccc12	i	-9.6	i	7*	i
O=C(NN1C(=O)/C(=C/c2ccc(O)cc2)SC1=S)c1ccccc1O	i	-1.7	i	i	i
CCOC(=O)c1c(NC(=O)C(C)N2CCN(C(=O)c3ccco3)CC2)sc2c1CCCC2 (stereo not drawn)	15*	-17.4	i	i	i
COc1cccc(C(C[N+](=O)[O-])c2c(C)[nH]n(-c3ccccc3)c2=O)c1 (stereo not drawn)	i	-21.9	i	8*	i
COc1cccc2sc(Nc3nnc(-c4ccccc4Cl)o3)nc12	15*	8.7*	i	i	i
CC1=NN(c2ccc(C)c(C)c2)C(=O)C1C(c1cccc(O)c1)C1C(=O)N(c2ccc(C)c(C)c2)N=C1C (stereo not drawn)	i	-5.8	i	i	-9.81*
SMILES	KCNQ1 pot	hERG protect	KCNK3 inh	KCNQ1 block	KCNK9 block
CCCOP(=O)(c1ccccc1)c1ccccc1	i	-5.0	i	i	i
O=C(COc1ccc(Br)cc1Br)NC(=S)N1CCCc2ccccc21	i	6.8*	i	i	i
CN1/C(=C/c2cccc[n+]2CCO)Sc2ccccc21	i	-4.1	i	i	i
CCOCCCN(C(=O)Cn1nnc(-c2ccc(OC)c(OC)c2)n1)C(C(=O)NCC1CCCO1)c1ccc(F)cc1 (stereo not drawn)	i	-9.1	i	i	i
CC1=CC(=C(C#N)c2nc3ccccc3s2)C=C(C)N1Cc1ccco1	i	-7.3	-13.2*	i	i
CCOC(=O)C1=C(O)c2ccccc2C(=O)/C1=C\c1ccc(CC)cc1	8*	1.9	i	i	i
COc1ccc(-c2csc3ncnc(N4CCN(c5cccc(Cl)c5)CC4)c23)cc1	i	-15.8	i	6*	i
Cc1cccc(CSc2nc3ccccc3c(=O)n2C)c1	.	.	-9.3*	.	.
Cc1ccc(C(=O)OCn2ncc(Cl)c(Cl)c2=O)cc1	10*	-27.6	i	i	i
Cc1cc(C)c2ccc(C)[n+]([O-])c2c1O	8*	-7.0	i	i	i
Cc1ccc(NC(=O)c2c(C(F)(F)F)nn(C)c2Cl)cc1C	i	-7.3	i	i	i
CSc1nc(Oc2ccc3ccccc3c2)c2ccccc2n1	i	-10.4	i	i	-7.15*
CCN1C(=O)c2ccc(C(=O)Nc3ccc4c(c3)OCO4)cc2C1=O	i	-7.9	i	i	i
CCOCCCNC(C(=O)Nc1ccc(OC)c(Cl)c1)c1ccccc1 (stereo not drawn)	i	-6.6	i	i	i
Cc1cc(C=C2C(=O)c3ccccc3C2=O)c(C)n1C	i	-5.2	i	i	i
O=C(Nc1cccc(Cl)c1)N(CCN1CCOCC1)Cc1ccccc1F	i	-18.9	i	i	i
N#CCc1ccc(Oc2ncc(C(F)(F)F)cc2Cl)cc1	i	-6.1	i	i	i
O=C(Nc1oc2ccccc2c(=O)c1-c1ccc(Cl)cc1)c1ccco1	i	-15.3	i	i	i
CCOc1ccc(Nc2ccc([N+](=O)[O-])c3nonc23)cc1	i	-7.2	i	7*	i
O=C(NCCCn1ccnc1)c1ccc(Br)s1	i	-10.7	i	i	i
CCOCCCNC(=O)/C(C#N)=C/c1ccc([N+](=O)[O-])o1	i	-10.7	i	6*	i
CC(=O)Nc1ccc(S(=O)(=O)N2CCN(c3nc(NC4CCCC4)c4ccccc4n3)CC2)cc1	i	-16.4	i	6*	i
O=C(Cn1nc(-c2ccccc2)c2ccccc2c1=O)Nc1ccc(O)cc1	i	15.2*	i	i	i
O=C(Nc1ccc(NC(=O)C2CC2)nc1)c1cccnc1	i	4.9*	i	i	i
COC(=O)c1sc(NC(=S)NC(=O)c2ccccc2)nc1C	i	-6.2	i	i	i
NC(=O)c1ccsc1NC(=O)CS(=O)(=O)c1ccc(F)cc1	i	-5.6	i	i	i
Cc1cc(C)n(-c2nc(NCCN(C)C)c3c4c(sc3n2)COC(C)(C)C4)n1	i	-11.8	i	i	i
N#C/C(=C/c1ccc(N2CCCCC2)o1)C(=O)Nc1ccc2ccccc2c1	i	-21.6	i	i	i
